Measured values from article PMC4156448 (Memórias do Instituto Oswaldo Cruz, 2014).

Tests used:
[1] = system: Plasmodium berghei (NK65); assay: Antimalarial suppressive test against Plasmodium berghei in mice; type: in vivo; conditions: P. berghei; for Inhibition of parasitaemia at days after parasite inoculation (%) Fifth: day 5; for Inhibition of parasitaemia at days after parasite inoculation (%) Ninth: day 9
Outline: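 Oral 4-day-type suppressive test, run once. P. berghei NK65 (chloroquine-sensitive) blood stages kept at -70 °C and passaged weekly in outbred Swiss mice. Adult female mice (20 ± 2 g) received 1 × 10^5 infected erythrocytes and were randomised into groups of three 24 h later. […] Parasitaemia was read on Giemsa-stained tail-blood smears on days 5 and 9, as inhibition versus untreated mice (100%).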

[2] = system: human hepatocellular liver carcinoma cell line (HepG2); assay: Cytotoxicity MTT assay, HepG2 cells; type: cell-based; conditions: 24 h, unit only from tested concentrations
[3] = system: normal monkey kidney cells (BGM); assay: Cytotoxicity MTT assay, BGM cells; type: cell-based; conditions: for BGM MLD50: BGM cells, 24 h, MTT, unit only from tested concentrations
[4] = system: Plasmodium falciparum W2 clone (chloroquine-resistant); assay: In vitro activity against P. falciparum blood-stage parasites, anti-HRPII test; type: cell-based; conditions: classified by IC50
[5] = chloroquine 20 mg/kg, listed as chloroquine
[6] = oral 100 mg/kg for three consecutive days

Structure (SMILES)	HepG2 MLD50 [2]	BGM MLD50 [3]	in vitro activity class against P. falciparum [4]	further results
CCN(CC)CCCC(C)Nc1ccnc2cc(Cl)ccc12 (stereo not shown) [Chloroquine]	–	–	–	Activity ([1]; chloroquine 20 mg/kg): Cure; Inhibition of parasitaemia at days after parasite inoculation (%) Fifth ([1]; chloroquine 20 mg/kg): 100%; Inhibition of parasitaemia at days after parasite inoculation (%) Ninth ([1]; chloroquine 20 mg/kg): 100%; Activity [1, 5]: clearing parasitaemia; survival of mice [1, 5]: maintaining survival of the mice
CC(C)=CCC1=C(O)C(=O)c2ccccc2C1=O [Compound 10, Lapachol]	1,491.7 ± 321.4 µM	1,785.1 ± 888.3 µM	–	–
CC(C)=CC1=C(O)C(=O)c2ccccc2C1=O [Compound 11, Nor-lapachol]	1,698.6 ± 94.8 µM	1,608.8 ± 221.8 µM	partially active (those with IC50 values between 5-30 µM were considered partially active)	in vivo activity class ([1]; oral 100 mg/kg): inactive; Inhibition of parasitaemia at days after parasite inoculation (%) Fifth [1, 6]: 21%; Inhibition of parasitaemia at days after parasite inoculation (%) Ninth [1, 6]: 21%
CC(C)/C=C/C1=C(O)C(=O)c2ccccc2C1=O [Compound 12, Iso-lapachol]	≥ 4,127.6 µM	1,388.9 ± 592.5 µM	partially active (those with IC50 values between 5-30 µM were considered partially active)	difference in cytotoxicity between HepG2 and BGM cells ([3]; HepG2 versus BGM): near two-fold increase
CC1=C(O)C(=O)c2ccccc2C1=O [Compound 13, 2-hydroxy-3-methyl-1,4-naphthoquinone]	5,308.2 ± 8.3 µM	≥ 5,314.1 µM	–	–
